In test [1] the target is T1, Serotonin 2 (5-HT2) receptor (Rattus norvegicus, UniProt P30994+P08909+P14842). Description: Binding affinity towards 5-hydroxytryptamine 2 receptor by the displacement of [3H]ketanserin in rat cerebral cortex membrane. Format: cell membranes. In short, it runs like this:
(§1)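 Displacement of [3H]ketanserin from rat cerebral cortex membranes at the 5-HT2 site. Affinity reported as pKi, given as mean ± SE of 8–12 values.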
For orientation: Displacement assays read how much labelled ligand stays bound in the presence of the test substance.

Test [2] deals with T2, 5-hydroxytryptamine receptor 7 (Homo sapiens, UniProt P34969). The experiment in a line: Ability to displace the radioligand [3H]5-carboximidotryptamine ([3H]-5-CT) from cloned human 5-hydroxytryptamine 7 receptor expressed in COS-7 cells. The format is cell-based. In short, it runs like this: (§2)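 Displacement of [3H]5-CT from cloned human 5-HT7 receptor expressed in COS-7 cells. Affinity reported as pKi, given as mean ± SE of 8–12 values.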
T2 sequence (P34969 whole entry): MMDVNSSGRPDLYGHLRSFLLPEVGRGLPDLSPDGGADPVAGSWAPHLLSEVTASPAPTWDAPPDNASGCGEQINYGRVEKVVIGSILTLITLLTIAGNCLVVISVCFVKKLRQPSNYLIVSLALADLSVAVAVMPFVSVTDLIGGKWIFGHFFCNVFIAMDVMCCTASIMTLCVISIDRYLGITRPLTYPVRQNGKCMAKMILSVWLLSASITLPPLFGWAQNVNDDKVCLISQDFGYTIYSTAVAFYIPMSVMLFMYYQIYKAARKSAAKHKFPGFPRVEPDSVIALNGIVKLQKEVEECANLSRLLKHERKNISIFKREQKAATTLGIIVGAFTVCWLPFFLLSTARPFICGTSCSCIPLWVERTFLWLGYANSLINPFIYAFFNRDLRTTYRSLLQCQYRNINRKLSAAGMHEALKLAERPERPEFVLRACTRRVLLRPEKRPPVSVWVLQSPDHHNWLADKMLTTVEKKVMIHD

The target of test [3] is T3, 5-hydroxytryptamine receptor 2C (Homo sapiens, UniProt P28335).
T3 sequence (P28335 whole entry): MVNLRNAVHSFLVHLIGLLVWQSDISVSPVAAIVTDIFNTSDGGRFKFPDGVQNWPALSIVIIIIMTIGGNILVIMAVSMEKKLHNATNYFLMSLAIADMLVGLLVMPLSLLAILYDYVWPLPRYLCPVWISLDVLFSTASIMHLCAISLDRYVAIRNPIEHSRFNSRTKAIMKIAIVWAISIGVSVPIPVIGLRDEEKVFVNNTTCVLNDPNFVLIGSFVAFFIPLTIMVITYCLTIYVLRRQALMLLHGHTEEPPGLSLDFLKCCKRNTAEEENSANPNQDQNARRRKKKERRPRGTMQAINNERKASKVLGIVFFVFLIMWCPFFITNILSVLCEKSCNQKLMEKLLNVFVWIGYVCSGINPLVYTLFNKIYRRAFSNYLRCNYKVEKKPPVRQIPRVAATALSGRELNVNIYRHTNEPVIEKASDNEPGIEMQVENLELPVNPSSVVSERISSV
Description: Binding affinity towards 5-HT2C receptor by the displacement of [3H]mesulergine] in human recombinant receptors in mammalian cell. In short, it runs like this:
(§3)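 Radioligand displacement binding at the named receptor preparation. Affinity reported as pKi, given as mean ± SE of 8–12 values.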

The target in test [4] is 5-hydroxytryptamine receptor 6 (Homo sapiens, UniProt P50406). Description: Binding affinity towards human recombinant 5-hydroxytryptamine 6 receptor by the displacement of [3H]-5-CT].
5-hydroxytryptamine receptor 6, sequence (P50406 whole entry): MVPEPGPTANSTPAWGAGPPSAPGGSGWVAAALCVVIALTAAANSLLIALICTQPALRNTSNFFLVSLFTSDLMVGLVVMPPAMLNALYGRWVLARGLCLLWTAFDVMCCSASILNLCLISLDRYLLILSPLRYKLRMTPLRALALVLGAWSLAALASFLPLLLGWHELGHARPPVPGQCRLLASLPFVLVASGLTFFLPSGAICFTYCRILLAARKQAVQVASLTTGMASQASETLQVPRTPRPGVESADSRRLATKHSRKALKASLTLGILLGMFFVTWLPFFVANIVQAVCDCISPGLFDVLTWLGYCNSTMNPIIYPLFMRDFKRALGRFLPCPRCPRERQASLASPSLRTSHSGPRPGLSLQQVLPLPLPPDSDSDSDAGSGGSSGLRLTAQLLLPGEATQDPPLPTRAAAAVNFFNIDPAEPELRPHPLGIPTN
Test [5] deals with T4, 5-hydroxytryptamine receptor 1A (Homo sapiens, UniProt P08908).
T4 sequence (P08908 whole entry): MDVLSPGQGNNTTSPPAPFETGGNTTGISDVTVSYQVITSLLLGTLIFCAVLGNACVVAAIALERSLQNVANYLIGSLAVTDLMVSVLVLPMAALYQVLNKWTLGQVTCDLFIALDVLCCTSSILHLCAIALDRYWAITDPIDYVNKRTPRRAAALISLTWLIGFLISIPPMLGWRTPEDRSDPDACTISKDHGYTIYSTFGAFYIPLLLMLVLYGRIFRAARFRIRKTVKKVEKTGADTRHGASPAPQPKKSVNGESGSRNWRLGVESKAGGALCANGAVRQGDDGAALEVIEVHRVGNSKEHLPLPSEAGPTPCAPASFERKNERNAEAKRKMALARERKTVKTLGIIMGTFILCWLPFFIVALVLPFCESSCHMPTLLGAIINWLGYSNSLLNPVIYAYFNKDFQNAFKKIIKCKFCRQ
Description: Binding affinity towards 5-HT1A receptor by the displacement of [3H]-8-OH-DPAT] in human recombinant receptors in mammalian cell. In short, it runs like this:
as §3

The target in test [6] is 5-hydroxytryptamine receptor 1B (Homo sapiens, UniProt P28222). Description: Binding affinity towards 5-HT1B receptor by the displacement of [3H][…]] in human recombinant receptors in mammalian cell.
5-hydroxytryptamine receptor 1B, sequence (P28222 whole entry): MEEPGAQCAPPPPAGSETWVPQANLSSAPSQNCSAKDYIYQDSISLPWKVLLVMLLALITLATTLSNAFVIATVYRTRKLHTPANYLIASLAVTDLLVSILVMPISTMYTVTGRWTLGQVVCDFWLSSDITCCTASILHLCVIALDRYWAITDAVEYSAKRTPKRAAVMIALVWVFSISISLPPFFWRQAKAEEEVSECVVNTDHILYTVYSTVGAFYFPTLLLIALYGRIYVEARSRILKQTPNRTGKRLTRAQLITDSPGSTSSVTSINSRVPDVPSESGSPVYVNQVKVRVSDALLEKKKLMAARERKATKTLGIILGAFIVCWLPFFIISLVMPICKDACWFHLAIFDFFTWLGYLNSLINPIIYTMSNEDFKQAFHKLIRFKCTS
Test [7] deals with Serotonin 3 (5-HT3) receptor. Description: Binding affinity towards 5-HT3 receptor by the displacement of [3H]GR-65630] in human recombinant receptors in mammalian cell. Format: protein-complex assay. The procedure, abridged: as §3
Test [8] deals with 5-hydroxytryptamine receptor 4 (Cavia porcellus, UniProt O70528). Description: Binding affinity towards 5-HT4 receptor by the displacement of [3H]GR-113808 in guinea-pig striatum. The format is tissue-based. In short, it runs like this: as §3
5-hydroxytryptamine receptor 4, sequence (O70528 whole entry): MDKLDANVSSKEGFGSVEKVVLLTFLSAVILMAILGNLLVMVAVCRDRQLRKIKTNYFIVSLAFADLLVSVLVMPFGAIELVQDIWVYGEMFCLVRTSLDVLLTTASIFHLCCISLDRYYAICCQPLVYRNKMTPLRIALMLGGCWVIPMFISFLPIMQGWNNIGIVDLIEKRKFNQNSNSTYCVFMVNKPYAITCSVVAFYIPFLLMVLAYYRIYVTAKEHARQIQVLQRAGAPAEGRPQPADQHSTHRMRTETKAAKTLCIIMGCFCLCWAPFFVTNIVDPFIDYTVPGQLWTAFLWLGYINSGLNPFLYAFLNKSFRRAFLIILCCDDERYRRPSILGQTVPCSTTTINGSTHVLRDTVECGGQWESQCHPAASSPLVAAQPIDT
Test [9] deals with T2, 5-hydroxytryptamine receptor 7. The experiment in a line: Binding affinity towards 5-HT7 receptor by the displacement of [3H]-5-CT] in human recombinant receptors in mammalian cell. In short, it runs like this: as §2
In test [10] the target is T1, Serotonin 2 (5-HT2) receptor. Description: Binding affinity towards 5-HT2 receptor by the displacement of [3H]-ketanserin] in rat cerebral cortex. Format: tissue-based. The procedure, abridged:
as §1

A value given as a limit tells only on which side of the number the result lay.

In test [1], `O=C1Nc2ccc(Cl)c3c2C1(CCCCN1CC=C(c2ccccc2)CC1)CCC3` (stereo not given) had a Log Ki of more than -6.5. The Ki in test [2] is 5.01 nM.
Turning to `O=C1Nc2ccc(Cl)c3c2C1(CCCCN1CC=C(c2ccc(Cl)cc2)CC1)CCC3` (stereo not given), the Ki was more than 1000 nM in [3]; more than 1000 nM in [4]; 316 nM in [5]; more than 1000 nM in [6]; 7.24 nM in test [2]; more than 1000 nM in [8]. In addition, the Ki in test [9] is 7.24 nM. Further, the Log Ki in [1], in [7] and in test [10] was more than -6 throughout.
As for `O=C1Nc2cccc3c2C1(CCCCN1CC=C(c2ccc(F)cc2)CC1)CCC3` (stereo not given), in [1], the Log Ki is more than -7.18.
Molecule `O=C1Nc2ccc(Cl)c3c2C1(CCCCN1CC=C(c2ccc(F)cc2)CC1)CCC3` (stereo not given) returned a Log Ki in [1] of more than -6.64. The same molecule gave a Ki in test [2] of 2.04 nM.

A word on the Ki: it is a measure of affinity in units of concentration, obtained from inhibition or displacement.

The values above are taken from ChEMBL document CHEMBL1136421, “New tetrahydrobenzindoles as potent and selective 5-HT(7) antagonists with increased In vitro metabolic stability” (Bioorg Med Chem Lett, 2003).
